Assay results as given in ChEMBL document CHEMBL3414429, “3,4-diaminobenzoic acid derivatives as inhibitors of the oxytocinase subfamily of M1 aminopeptidases with immune-regulating properties” (J Med Chem, 2015).
The source made the active and inactive calls. No cut-off for these calls is given here.

Columns and labels:
[1] = molecular target: T1, Endoplasmic reticulum aminopeptidase 1 (Mus musculus) (UniProt Q9EQH2); assay: Inhibition of ERAP1 in mouse RAW264.7 cells assessed as reduction in interferon-gamma/LPS-induced phagocytosis after 24 hrs by fluorescent latex beads internalization assay; format: cell-based
T1 sequence (whole entry): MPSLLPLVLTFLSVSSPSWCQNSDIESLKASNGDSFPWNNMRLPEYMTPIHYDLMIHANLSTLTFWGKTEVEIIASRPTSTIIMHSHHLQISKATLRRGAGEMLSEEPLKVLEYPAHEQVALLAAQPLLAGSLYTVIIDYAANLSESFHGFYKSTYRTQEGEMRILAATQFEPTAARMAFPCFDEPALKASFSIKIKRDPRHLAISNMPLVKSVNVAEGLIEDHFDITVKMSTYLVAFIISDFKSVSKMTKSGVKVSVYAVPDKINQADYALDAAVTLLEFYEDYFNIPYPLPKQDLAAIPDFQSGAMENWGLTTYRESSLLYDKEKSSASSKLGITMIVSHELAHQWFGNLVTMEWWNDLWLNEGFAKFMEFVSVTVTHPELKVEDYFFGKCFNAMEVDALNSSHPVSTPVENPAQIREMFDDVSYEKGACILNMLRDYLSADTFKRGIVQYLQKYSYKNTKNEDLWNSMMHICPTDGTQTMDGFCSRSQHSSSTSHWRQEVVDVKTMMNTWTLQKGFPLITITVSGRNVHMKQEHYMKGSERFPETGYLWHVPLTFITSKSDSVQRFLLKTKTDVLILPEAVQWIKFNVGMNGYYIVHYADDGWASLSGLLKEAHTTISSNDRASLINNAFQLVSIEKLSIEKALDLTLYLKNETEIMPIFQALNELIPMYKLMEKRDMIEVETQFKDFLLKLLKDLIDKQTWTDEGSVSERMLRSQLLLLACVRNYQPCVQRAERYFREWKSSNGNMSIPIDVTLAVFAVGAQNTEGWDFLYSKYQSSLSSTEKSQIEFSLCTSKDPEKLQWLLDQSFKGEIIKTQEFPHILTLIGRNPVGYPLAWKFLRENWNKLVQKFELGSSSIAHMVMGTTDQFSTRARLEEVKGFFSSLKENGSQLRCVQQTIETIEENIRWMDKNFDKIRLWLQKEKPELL
How it was run: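 RAW264.7 cells in RPMI 1640/10% FBS, seeded 2×10^4/well for 24 h. Activated with IFN-γ (100 IU/mL) plus LPS (1 μg/mL) with or without inhibitor at various concentrations. FITC-IgG latex beads given in 1% FBS medium for 24 h at 37 °C. Uptake read as fluorescence (ex 485/em 535) after PBS washes; ED50 from curve fit.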

[2] = test system: T-cell; assay: Blockade of cross-presentation in mouse IRAP-deficient BMDC assessed as IL-2 level incubated for 1 day […] and incubated for 6 hrs with yeast cells expressing surface ovalbumin measured 20 hrs post CD8+ T cell-induction by sandwich ELISA method; format: functional, cell-based
How it was run: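 BMDCs from wild-type or IRAP knockout mice, grown 7 days from bone-marrow progenitors in IMDM/10% FCS with GM-CSF-containing J558 supernatant. Inhibitor added day 6 and kept through all steps. Day 7: serial dilutions of surface-ovalbumin yeast for 6 h, then OT-I lymph-node CD8+ T cells (T/BMDC 1.5:1) for 20 h. Supernatant IL-2 by sandwich ELISA; glutaraldehyde-fixed BMDC background subtracted; duplicate wells.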

[3] = test system: Insulin-regulated aminopeptidase, Lnpep (Mus musculus); assay: Inhibition of IRAP in mouse BMDC assessed as blockade of cross-presentation by measuring IL-2 level incubated for 1 day followed by compound wash out and incubated for 6 hrs with yeast cells expressing surface ovalbumin measured 20 hrs post CD8+ T cell-induction by sandwich ELISA method
[4] = molecular target: Endoplasmic reticulum aminopeptidase 1 (Homo sapiens, UniProt Q9NZ08); assay: Inhibition of human recombinant ERAP1 expressed in baculovirus infected […] using L-leucine-7-amido-4-methyl coumarin as substrate up to 100 uM after 5 to 10 mins by fluorescence assay
Chain of Endoplasmic reticulum aminopeptidase 1 (Q9NZ08 whole entry): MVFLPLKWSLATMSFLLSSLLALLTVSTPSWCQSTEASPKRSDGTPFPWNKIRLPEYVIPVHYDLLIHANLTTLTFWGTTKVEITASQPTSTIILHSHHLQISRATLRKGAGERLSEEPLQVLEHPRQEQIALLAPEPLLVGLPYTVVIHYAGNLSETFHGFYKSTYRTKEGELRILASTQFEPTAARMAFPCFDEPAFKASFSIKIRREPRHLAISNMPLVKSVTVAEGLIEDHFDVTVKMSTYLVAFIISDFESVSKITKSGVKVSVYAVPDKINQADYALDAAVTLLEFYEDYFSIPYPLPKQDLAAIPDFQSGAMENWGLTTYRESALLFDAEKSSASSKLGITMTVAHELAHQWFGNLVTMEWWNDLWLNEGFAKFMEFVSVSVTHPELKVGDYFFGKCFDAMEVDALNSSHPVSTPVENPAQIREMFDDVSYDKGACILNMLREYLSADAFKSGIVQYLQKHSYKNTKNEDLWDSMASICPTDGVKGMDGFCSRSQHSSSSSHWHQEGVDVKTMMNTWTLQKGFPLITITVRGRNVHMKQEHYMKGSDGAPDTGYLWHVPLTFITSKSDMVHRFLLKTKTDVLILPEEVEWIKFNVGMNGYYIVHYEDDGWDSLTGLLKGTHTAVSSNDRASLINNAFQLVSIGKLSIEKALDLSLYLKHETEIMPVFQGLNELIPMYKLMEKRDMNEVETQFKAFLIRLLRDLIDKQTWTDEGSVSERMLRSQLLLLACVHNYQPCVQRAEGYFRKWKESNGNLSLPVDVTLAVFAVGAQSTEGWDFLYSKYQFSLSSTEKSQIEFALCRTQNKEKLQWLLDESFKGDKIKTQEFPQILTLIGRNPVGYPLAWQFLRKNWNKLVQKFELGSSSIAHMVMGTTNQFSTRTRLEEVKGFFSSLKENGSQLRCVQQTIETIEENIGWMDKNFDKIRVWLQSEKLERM
How it was run: (§1)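 Recombinant human enzymes made in baculovirus-infected Hi5 cells, kept in 10 mM HEPES pH 7, 100 mM NaCl, 10% glycerol. ERAP1 30 nM, ERAP2 6 nM or IRAP 6 nM with 50 μM substrate (L-AMC for ERAP1 and IRAP, R-AMC for ERAP2) and varied inhibitor. Fluorescence rise followed at ex 380/em 460; IC50 from fit of activity against inhibitor concentration.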

[5] = molecular target: Endoplasmic reticulum aminopeptidase 2 (Homo sapiens, UniProt Q6P179); assay: Inhibition of human recombinant ERAP2 expressed in baculovirus infected cabbage looper ovary Hi5 cells using L-arginyl-7-amido-4-methyl coumarin as substrate up to 100 uM after 5 to 10 mins by fluorescence assay; details: BTI-TN-5B1-4; how it was run: as §1
Chain of Endoplasmic reticulum aminopeptidase 2 (Q6P179 whole entry): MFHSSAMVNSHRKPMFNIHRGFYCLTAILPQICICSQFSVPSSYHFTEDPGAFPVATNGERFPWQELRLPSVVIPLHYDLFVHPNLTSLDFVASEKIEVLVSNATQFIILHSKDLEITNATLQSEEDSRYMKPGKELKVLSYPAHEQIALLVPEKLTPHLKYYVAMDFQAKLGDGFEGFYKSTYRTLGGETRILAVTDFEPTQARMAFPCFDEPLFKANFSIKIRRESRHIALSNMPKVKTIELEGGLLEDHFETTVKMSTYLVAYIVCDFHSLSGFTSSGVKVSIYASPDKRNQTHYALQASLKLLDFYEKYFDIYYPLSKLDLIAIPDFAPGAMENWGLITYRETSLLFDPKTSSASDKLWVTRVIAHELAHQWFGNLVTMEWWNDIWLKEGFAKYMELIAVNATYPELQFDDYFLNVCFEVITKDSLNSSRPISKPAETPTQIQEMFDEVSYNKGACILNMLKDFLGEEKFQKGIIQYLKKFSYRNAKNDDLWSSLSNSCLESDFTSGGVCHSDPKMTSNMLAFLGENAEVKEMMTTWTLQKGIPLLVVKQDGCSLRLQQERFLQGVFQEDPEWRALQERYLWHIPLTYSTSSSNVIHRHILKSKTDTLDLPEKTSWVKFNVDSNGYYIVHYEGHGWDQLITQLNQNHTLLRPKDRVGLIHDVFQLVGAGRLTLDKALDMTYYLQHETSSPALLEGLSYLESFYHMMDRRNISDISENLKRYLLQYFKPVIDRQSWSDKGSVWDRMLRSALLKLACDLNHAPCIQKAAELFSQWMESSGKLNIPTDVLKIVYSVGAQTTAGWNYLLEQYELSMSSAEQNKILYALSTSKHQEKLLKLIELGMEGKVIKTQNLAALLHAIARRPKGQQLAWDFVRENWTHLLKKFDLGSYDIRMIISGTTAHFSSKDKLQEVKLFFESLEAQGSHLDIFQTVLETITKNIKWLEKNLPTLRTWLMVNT

[6] = molecular target: Leucyl-cystinyl aminopeptidase (Homo sapiens, UniProt Q9UIQ6); assay: Inhibition of human recombinant IRAP expressed in baculovirus infected cabbage looper ovary Hi5 cells using L-leucine-7-amido-4-methyl coumarin as substrate after 5 to 10 mins by fluorescence assay; design: species or system Female gonad, BTI-TN-5B1-4
Chain of Leucyl-cystinyl aminopeptidase (Q9UIQ6 whole entry): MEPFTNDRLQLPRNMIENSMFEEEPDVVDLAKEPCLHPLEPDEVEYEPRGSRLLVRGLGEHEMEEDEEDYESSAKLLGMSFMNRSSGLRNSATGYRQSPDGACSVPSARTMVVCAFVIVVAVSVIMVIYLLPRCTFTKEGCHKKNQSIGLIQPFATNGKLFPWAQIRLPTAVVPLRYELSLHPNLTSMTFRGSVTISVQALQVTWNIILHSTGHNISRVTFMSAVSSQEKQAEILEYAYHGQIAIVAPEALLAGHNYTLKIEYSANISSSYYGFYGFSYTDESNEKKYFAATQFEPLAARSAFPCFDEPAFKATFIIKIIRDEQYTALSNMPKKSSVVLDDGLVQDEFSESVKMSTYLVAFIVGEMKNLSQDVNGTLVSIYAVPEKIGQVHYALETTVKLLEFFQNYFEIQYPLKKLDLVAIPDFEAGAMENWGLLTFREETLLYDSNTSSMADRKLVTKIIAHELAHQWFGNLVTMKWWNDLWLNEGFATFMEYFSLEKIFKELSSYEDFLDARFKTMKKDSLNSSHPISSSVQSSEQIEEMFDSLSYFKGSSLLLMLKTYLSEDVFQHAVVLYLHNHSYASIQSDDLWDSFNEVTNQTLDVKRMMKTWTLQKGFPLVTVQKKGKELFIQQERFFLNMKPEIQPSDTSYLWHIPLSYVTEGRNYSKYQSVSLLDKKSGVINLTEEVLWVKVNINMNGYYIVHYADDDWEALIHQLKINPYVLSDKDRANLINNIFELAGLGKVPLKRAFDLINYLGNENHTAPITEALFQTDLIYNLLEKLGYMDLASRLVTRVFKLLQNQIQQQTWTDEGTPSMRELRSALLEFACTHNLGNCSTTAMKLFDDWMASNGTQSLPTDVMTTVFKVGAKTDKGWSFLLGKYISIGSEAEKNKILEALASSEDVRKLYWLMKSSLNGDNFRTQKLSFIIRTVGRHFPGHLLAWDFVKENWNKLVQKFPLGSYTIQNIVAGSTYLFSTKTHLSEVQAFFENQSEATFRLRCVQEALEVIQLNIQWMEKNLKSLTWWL

| ED50 [1] [nM] | inhibition [1] | ED50 [3] [nM] | inhibition [3] | inhibition [4] | inhibition [5] | IC50 [6] [nM] | SMILES | Activity [2] |
| --- | --- | --- | --- | --- | --- | --- | --- | --- |
| 560 | Dose-dependent effect | 6.5 | Dose-dependent effect |  |  |  | CCCC[C@H](N)C(=O)Nc1cc(C(=O)N[C@@H](Cc2c[nH]c3ccccc23)C(=O)OCc2ccccc2)ccc1N | inactive |
|  |  |  |  | inactive | inactive | > 100000 | NCCC[C@H](NC(=O)c1ccc(N)c(NC(=O)[C@@H](N)CCc2ccccc2)c1)C(=O)O |  |
|  |  |  |  | inactive | inactive | > 100000 | COC(=O)[C@H](CCCCN)NC(=O)c1ccc(NC(=O)[C@@H](N)CC(C)C)c(N)c1 |  |
|  |  |  |  | inactive |  | > 100000 | CCCC[C@H](N)C(=O)Nc1cc(C(=O)N[C@H](C(=O)O)C(C)C)ccc1N |  |
